PAFAH2 inh: inhibitors of human PAFAH2; recombinant PAFAH2, FP-rhodamine activity probe, fluorescence polarization; inhibition, % at 3.39 µM; Q99487; actives 0.99% (n = 340,000);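 active = inhibition above the mean over all tested compounds plus 3 SD, cut at about 30% in these data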;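 note: inhibitors block probe labeling of enzyme so polarization drops; 0% = enzyme with DMSO and 100% = wells lacking PAFAH2 protein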
IMP-1 inhibitor: blocks Pseudomonas aeruginosa IMP-1 metallo-beta-lactamase. purified IMP-1, nitrocefin hydrolysis, epi-absorbance fluorescence. inhibition, % at 5.6 µM. AID 1556. actives 0.45% (n = 290,000);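 active = inhibition above the mean plus 3 SD of all compounds in the same screening run, cut at about 4.5% in these data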;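 note: 0% = IMP-1 with DMSO and 100% = DMSO wells lacking enzyme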
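assay system = purified recombinant IMP-1 metallo-beta-lactamase enzyme | schedule = 15 min preincubation plus 25 min reaction at 25 °C | signal = Epi-absorbance fluorescence, 480 nm excitation, 530 nm emission | read-out basis = percent inhibition from optical density relative to buffer-blank wells | controls = IMP-1 with DMSO as 0%, enzyme-free DMSO as 100%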
PAFAH1B3 FP inh: PAFAH1B3 (human) inhibition; Q15102; inhibition, % at 3.39 µM; actives 0.28% (n = 340,000); recombinant PAFAH1B3, FP-rhodamine probe, fluorescence polarization; AID 492972;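 active = inhibition above the screen-wide average of all tested compounds plus 3 SD, cut at about 25% in these data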;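 note: 0% = enzyme with DMSO only and 100% = wells lacking PAFAH1B3 protein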
Target sequence (Q15102 whole entry, looked up): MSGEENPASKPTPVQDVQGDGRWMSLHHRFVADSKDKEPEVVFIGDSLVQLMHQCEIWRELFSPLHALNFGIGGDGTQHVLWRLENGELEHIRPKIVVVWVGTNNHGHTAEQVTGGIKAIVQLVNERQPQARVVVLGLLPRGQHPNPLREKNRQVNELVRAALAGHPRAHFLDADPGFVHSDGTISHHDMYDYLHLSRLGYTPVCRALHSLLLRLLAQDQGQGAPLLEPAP
VIM-2 inhibitor: inhibitors of Pseudomonas aeruginosa VIM-2 metallo-beta-lactamase; purified VIM-2, nitrocefin hydrolysis, epi-absorbance fluorescence; actives 0.89% (n = 290,000); AID 1527; inhibition, % at 5.6 µM;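 active = inhibition above the mean of all tested compounds plus 3 SD, cutoff set per screening run, cut at about 7.5% in these data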;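 note: red hydrolysis product quenches plate fluorescence so inhibitors raise well fluorescence; 0% = enzyme with DMSO and 100% = DMSO without enzyme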
PAFAH1B2 FP inh: PAFAH1B2 (human) inhibition | inhibition, % at 3.39 µM | AID 492953 | P68402 | recombinant PAFAH1B2, FP-rhodamine activity probe, fluorescence polarization | actives 1.2% (n = 340,000);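 active = inhibition above the mean of all tested compounds plus 3 SD, cut at about 24% in these data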;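 note: 0% = enzyme with DMSO and 100% = wells lacking PAFAH1B2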
pPAFAH FP inh: inhibitors of human plasma PAF acetylhydrolase (pPAFAH) | inhibition, % at 3.39 µM | recombinant pPAFAH, FP-rhodamine probe fluorescence polarization | AID 463082 | Q13093 | actives 1.5% (n = 330,000);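 active = inhibition above the mean inhibition across the screen plus 3 SD, cut at about 25% in these data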;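 note: inhibitors block binding of the rhodamine activity-based probe so polarization drops; 0% = enzyme with DMSO and 100% = wells lacking pPAFAH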
Target sequence (Q13093 whole entry, looked up): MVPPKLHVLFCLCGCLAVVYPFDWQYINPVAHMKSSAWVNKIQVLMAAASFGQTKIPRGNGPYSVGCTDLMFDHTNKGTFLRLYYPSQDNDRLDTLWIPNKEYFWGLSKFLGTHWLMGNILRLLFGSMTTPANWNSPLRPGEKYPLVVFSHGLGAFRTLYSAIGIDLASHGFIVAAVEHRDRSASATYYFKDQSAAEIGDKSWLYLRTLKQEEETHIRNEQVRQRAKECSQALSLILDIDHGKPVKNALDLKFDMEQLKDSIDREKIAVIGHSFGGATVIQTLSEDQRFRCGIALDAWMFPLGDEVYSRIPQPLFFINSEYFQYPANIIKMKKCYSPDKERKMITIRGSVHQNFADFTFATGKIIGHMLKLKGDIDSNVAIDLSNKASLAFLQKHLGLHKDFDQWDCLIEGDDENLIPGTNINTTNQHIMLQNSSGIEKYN
PAFAH1B3 confirm: PAFAH1B3 (human) inhibition, confirmed. inhibition, % at 3.39 µM. shares compounds with PAFAH1B3 FP inh. actives 30% (n = 390). recombinant PAFAH1B3, FP-Rh activity-based probe, fluorescence polarization;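 active = average inhibition over triplicate runs above the hit cutoff set in the earlier primary screen, cut at about 25% in these data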;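 note: 0% = enzyme with DMSO and 100% = wells lacking PAFAH1B3 protein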
* = called active by the depositor; / = not tested or not shown; + = active, no number; ! = not active in a repeat. In the library only some 3.6% were active in any assay of this set; here they are far more common.

SMILES	PAFAH2 inh	IMP-1 inhibitor	PAFAH1B3 FP inh	VIM-2 inhibitor	PAFAH1B2 FP inh	pPAFAH FP inh	PAFAH1B3 confirm
O=C(N/N=C/c1cc(Br)ccc1OC(=O)c1ccc(Br)cc1)c1ccncc1	-19	-2	26*	-2	15	8	13
CC(=O)N1c2ccccc2S(=O)(=O)c2c1ccc1ccccc21	9	/	11	/	-1	/	/
CC1CCN(C(=O)C2CCN(c3ncnc4c3nc3n4CCCCC3)CC2)CC1	-3	-2	7	-1	2	3	/
O=[N+]([O-])c1ccc(N/N=C/c2c[nH]c3ccccc23)c(S(=O)(=O)Nc2ccc(Cl)cc2)c1	27	-1	30*	-2	15	1	16
CCOC(=O)CC(c1ccc(N)cc1)n1c(C)ccc1C (configuration not stated)	3	-1	-2	-2	2	-1	/
O=C(NNS(=O)(=O)c1ccc([N+](=O)[O-])cc1)C(=O)Nc1cccc(C(=O)O)c1	-4	-6	-7	-2	4	-3	/
CCOC(=O)C1Nc2ccc(C)cc2C2C=CCC12 (configuration not stated)	8	/	4	/	-1	22	/
COc1cccc(/C=N/NC(=O)c2ccc([N+](=O)[O-])cc2Cl)c1O	10	1	27*	-1	3	6	15
O=C(Nc1ccccc1)c1cccc(C(=O)Nc2ccccc2)n1	-5	-1	16	-1	1	-2	/
Cc1cc(NC2=CC(=O)C(=O)c3ccccc32)no1	20	/	33*	/	11	/	34*
COc1cc(NC(=O)c2cc(-c3ccccc3)nc3c2cnn3C(C)C)cc(OC)c1OC	-35	/	26*	/	20	4	21
O=C1C(Cl)=C(Nc2ccc(O)cc2)C(=O)c2ccccc21	9	-4	27*	0	13	1	18
CCOC(=O)c1sc(NC(=O)Nc2ccccc2)cc1C	-19	1	27*	3	13	2	18
Cc1ccc(S(=O)(=O)NC(=O)Nc2ccc(C)cc2C)cc1	-5	-3	28*	-3	5	/	7
CC(C)OCCCn1c(=N)c(S(=O)(=O)c2ccccc2)cc2c(=O)n3ccccc3nc21	0	-3	10	-1	-6	4	/
O=C(O)CCCCCCCCCCCNC(=O)NC12CC3CC(CC(C3)C1)C2	0	/	26*	/	4	0	6
COc1ccc(C(=O)c2nccc3cc(OC)c(OC)cc23)cc1OC	12	/	57*	/	10	5	8
COc1cc(/C=C2/C(C)=C(C#N)c3nc(N)c(C#N)c(C)c32)ccc1OCC(=O)O	/	-1	/	-2	/	24	/
CC(C)(C)OC(=O)N1CCC(C(=O)Nc2cccc(C(=O)N3CCOCC3)c2)CC1	7	/	10	/	3	3	/
O=c1c(=Nc2ccccc2O)c(=O)c2ccccc12	7	-3	50*	0	10	1	12
S=c1nc(C2CCCCC2)[nH]c2ccccc12	6	-4	4	-7	-5	0	/
CCOC(=O)[C@@H]1[C@H]2COc3cc(OC)ccc3[C@H]2N2C(=O)N(c3cccc(F)c3)C(=O)[C@]12C	11	/	2	/	1	1	/
COc1ccc(NC(=O)CN2CCN(Cc3ccc4c(c3)OCO4)CC2)cc1OC	5	-3	-2	-2	6	1	/
O=[N+]([O-])c1cc(Br)c(Nc2ccccc2)c([N+](=O)[O-])c1	21	-3	36*	7	5	5	29*
O=C(CC1CC2CCC1C2)OCC(=O)c1c[nH]c2ccccc12 (configuration not stated)	-5	-1	-4	-3	-2	4	/
SMILES	PAFAH2 inh	IMP-1 inhibitor	PAFAH1B3 FP inh	VIM-2 inhibitor	PAFAH1B2 FP inh	pPAFAH FP inh	PAFAH1B3 confirm
COCCn1c(-c2ccc(SC)cc2)nc2c1c(=O)[nH]c(=O)n2CC(C)C	-6	-2	6	-4	-4	1	/
CCC1CCc2c(sc(N)c2C(N)=O)C1 (configuration not stated)	0	-3	11	-5	-2	8	/
COC(=O)CCc1c(C)c(C(=O)c2cc(F)c(F)c(F)c2F)c2ccccn12	12	-6	29*	-1	5	7	7
C[C@@H]1C=C(C(=O)NCc2nc3ccccc3[nH]2)O[C@H](OCCCCO)C1	-3	/	+	/	-6	-2	8
O=C(N/N=C/c1cccnc1)c1cc(O)c(O)c(O)c1	1	-2	18	0	0	8	/
CCOc1ccccc1/C=C\c1nc(O)c([N+](=O)[O-])c(=O)[nH]1	-5	-2	28*	0	5	8	19
COc1ccc(S(=O)(=O)Nc2cc(SCC(=O)O)c(O)c3ccccc23)cc1	13	3	44*	6	19	22	12
COn1c(-c2ccccc2)nc2c1CCc1c-2no[n+]1[O-]	2	-2	26*	0	4	5	27*
COCCN(C(=S)Nc1cccc(C)c1)C(C)c1cccs1 (configuration not stated)	15	-2	8	-3	4	1	/
CCn1cc(CN2CCCC(CNS(=O)(=O)c3cccc4cccnc34)C2)cn1 (configuration not stated)	-3	-2	5	-1	1	-4	/
COc1ccc(NC(=O)c2cccc(N3C(=O)c4ccc(C(=O)Nc5ccc(OC)c(O)c5)cc4C3=O)c2)cc1O	-5	-4	26*	-1	12	5	17
O=C(Nc1cccc(-c2nc3ccccc3c(=O)o2)c1)c1ccccc1	-21	-1	-18	-2	-8	-13	/
COc1cc(OC)c2cc(C(=O)N/N=C/c3ccccc3O)[nH]c2c1	9	-3	29*	-5	11	22	21
CCc1nnc(N/N=C/c2cc(Br)c(O)cc2O)n1N	6	-5	26*	-2	9	7	19
C=CCOc1ccc(Br)cc1/C=C1/SC(=Nc2ccc(C(=O)O)cc2)NC1=O	0	-2	31*	2	10	/	21
Cc1ccccc1N1C(S)=C(C#N)C(=O)NC1c1ccco1 (configuration not stated)	6	1	-6	1	0	20	/
COc1ccc(/C=N/NC(=O)CN(Cc2ccccc2)S(=O)(=O)c2ccc3c(c2)OCCO3)cc1	-5	-6	-3	-5	-1	16	/
O=C(Cn1ncc(Cl)c(Cl)c1=O)NC1CCCCC1	3	/	29*	/	1	-2	21
COc1ccc(CNC(=O)[C@H](C)NC(=O)[C@@H]2Cc3ccccc3CN2)cc1	2	-1	6	-1	6	3	/
COc1cc(OC)c(NC2=CC(=O)C(=O)c3ccccc32)cc1Cl	12	-4	42*	-4	10	12	33*
C/C(=N\NC(N)=O)c1ccc(-n2ccnc2)cc1	-2	-1	10	2	10	1	/

Screening results (PubChem)
